Assay results published in ChEMBL document CHEMBL1255494, “In vivo comparison of the pharmacodynamic targets for echinocandin drugs against Candida species” (Antimicrob Agents Chemother, 2010).
Values after ≈ are worked out from the molar mass of the structure shown.

What was measured:
Candida albicans [1] = assay: Antifungal activity against Candida albicans infected in ICR Swiss mouse; type: functional
In short: (§1)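 Female ICR Swiss mice, neutropenic via cyclophosphamide s.c. (150 mg/kg day −4, 100 mg/kg day −1 and day +2), infected by tail-vein injection of clinical isolates 2 h before therapy. Intraperitoneal dosing every 24 h for 4 days, 4–6 dose levels from 0.078 to 160 mg/kg, 3 mice per regimen. Kidney CFU counted at 96 h. Sigmoid dose-effect fit gives static dose and 1 log kill dose relative to burden at start of therapy.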

Candida parapsilosis [2] = assay: Antifungal activity against Candida parapsilosis 20557.012 after 24 hrs; type: functional; settings: Lodderomyces parapsilosis, 20557.012, 24 h
In short: (§2)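 MICs by CLSI M27-A3 broth dilution in RPMI 1640, inoculum 0.5 × 10³ to 2.5 × 10³ cells/ml, 35°C. Read visually at 24 h as the lowest concentration giving ≥50% growth reduction versus control. Run on three occasions in duplicate and reported as the mean. C. krusei ATCC 6258 and C. parapsilosis ATCC 22019 served as QC strains.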

Candida parapsilosis [3] = assay: Antifungal activity against Candida parapsilosis 20511.092 after 24 hrs; type: functional; settings: Lodderomyces parapsilosis, 20511.092, 24 h; in short: as §2
Nakaseomyces glabratus [4] = assay: Antifungal activity against Candida glabrata 33609 after 24 hrs; type: functional; settings: Nakaseomyces glabratus, 33609, 24 h
In short: (§3)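 Broth microdilution per CLSI M27-A3 in RPMI 1640; inoculum 0.5 × 10³ to 2.5 × 10³ cells/ml, 35°C. […] Three separate occasions in duplicate, mean reported; C. krusei ATCC 6258 and C. parapsilosis ATCC 22019 as daily QC.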

Candida albicans [5] = assay: Antifungal activity against Candida albicans 570 after 24 hrs; type: functional; settings: Candida albicans, 570, 24 h; in short: as §2
Candida albicans [6] = assay: Antifungal activity against Candida albicans K1 after 24 hrs; type: functional; settings: K1, 24 h; in short: as §3
Nakaseomyces glabratus [7] = assay: Antifungal activity against Candida glabrata 35315 after 24 hrs; type: functional; settings: Nakaseomyces glabratus, 35315, 24 h; in short: as §2
Candida parapsilosis [8] = assay: Antifungal activity against Candida parapsilosis infected in ICR Swiss mouse assessed log reduction in bacterial count […]; type: functional; in short: as §1
Nakaseomyces glabratus [9] = assay: Antifungal activity against Candida glabrata 5592 after 24 hrs; type: functional; settings: Nakaseomyces glabratus, 5592, 24 h; in short: as §3
Candida parapsilosis [10] = assay: Antifungal activity against Candida parapsilosis 20519.069 after 24 hrs; type: functional; settings: Lodderomyces parapsilosis, 20519.069, 24 h; in short: as §2
Candida parapsilosis [11] = assay: Antifungal activity against Candida parapsilosis infected in ICR Swiss mouse; type: functional; in short: as §1
Nakaseomyces glabratus [12] = assay: Antifungal activity against Candida glabrata 5376 after 24 hrs; type: functional; settings: Nakaseomyces glabratus, 5376, 24 h; in short: as §3
Mus musculus = assay: Protein binding in Candida albicans infected neutropenic ICR Swiss mouse at 80 mg/kg, ip; type: ADME, organism-based; parameters: dose 80 mg/kg, route intraperitoneal; settings: in vivo
[13] = AUC (0 to 24 hrs) in Candida albicans infected neutropenic ICR Swiss mouse at 20 mg/kg, ip; type: ADME, organism-based; parameters: time < 24 hr, dose 20 mg/kg, route intraperitoneal; settings: plasma
In short: (§4)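 Neutropenic female ICR Swiss mice (cyclophosphamide sc at 150 mg/kg on day −4, 100 mg/kg on day −1 and day +2) infected iv via tail vein with Candida; single ip doses of 5, 20 or 80 mg/kg. Serum drawn from 3 mice per time point at eight time points and assayed by microbiologic assay (C. albicans K1) or […]. Noncompartmental analysis; AUC by trapezoidal rule.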

Candida parapsilosis [14] = assay: Antifungal activity against Candida parapsilosis 20477.078 after 24 hrs; type: functional; settings: Lodderomyces parapsilosis, 20477.078, 24 h; in short: as §2
Candida albicans [15] = assay: Fungistatic activity against Candida albicans infected in neutropenic ICR Swiss mouse after 24 hrs; type: functional; in short: as §1
Candida albicans [16] = assay: Antifungal activity against Candida albicans 98-17 after 24 hrs; type: functional; settings: 98-17, 24 h; in short: as §2
[17] = Cmax in Candida albicans infected neutropenic ICR Swiss mouse at 80 mg/kg, ip; type: ADME, organism-based; parameters: dose 80 mg/kg, route intraperitoneal; settings: ICR Swiss, in vivo; in short: as §4
Candida parapsilosis [18] = assay: Antifungal activity against Candida parapsilosis 20435.057 after 24 hrs; type: functional; settings: Lodderomyces parapsilosis, 20435.057, 24 h; in short: as §2
Candida albicans [19] = assay: Antifungal activity against Candida albicans infected in ICR Swiss mouse assessed as log reduction in bacterial count […]; type: functional; in short: as §1
Candida parapsilosis [20] = assay: Antifungal activity against Candida parapsilosis 20423.072 after 24 hrs; type: functional; settings: Lodderomyces parapsilosis, 20423.072, 24 h; in short: as §2
[21] = Cmax in Candida albicans infected neutropenic ICR Swiss mouse at 20 mg/kg, ip; type: ADME, organism-based; parameters: dose 20 mg/kg, route intraperitoneal; settings: ICR Swiss, in vivo; in short: as §4
Candida parapsilosis [22] = assay: Antifungal activity against Candida parapsilosis 20489.085 after 24 hrs; type: functional; settings: Lodderomyces parapsilosis, 20489.085, 24 h; in short: as §3
Candida orthopsilosis = assay: Antifungal activity against Candida orthopsilosis 20577.055 after 24 hrs; type: functional; settings: Lodderomyces orthopsilosis, 20577.055, 24 h; in short: as §2
Candida parapsilosis [23] = assay: Antifungal activity against Candida parapsilosis 20385.079 after 24 hrs; type: functional; settings: Lodderomyces parapsilosis, 20385.079, 24 h; in short: as §2
Candida parapsilosis [24] = assay: Antifungal activity against Candida parapsilosis 20562.03 after 24 hrs; type: functional; settings: Lodderomyces parapsilosis, 20562.03, 24 h; in short: as §2
Nakaseomyces glabratus [25] = assay: Antifungal activity against Candida glabrata 32930 after 24 hrs; type: functional; settings: Nakaseomyces glabratus, 32930, 24 h; in short: as §3
[26] = Cmax in Candida albicans infected neutropenic ICR Swiss mouse at 5 mg/kg, ip; type: ADME, organism-based; parameters: dose 5 mg/kg, route intraperitoneal; settings: ICR Swiss, in vivo; in short: as §4
Candida albicans [27] = assay: Antifungal activity against Candida albicans 580 after 24 hrs; type: functional; settings: Candida albicans, 580, 24 h; in short: as §3
Nakaseomyces glabratus [28] = assay: Antifungal activity against Candida glabrata infected in ICR Swiss mouse; type: functional; in short: as §1
Nakaseomyces glabratus [29] = assay: Antifungal activity against Candida glabrata 513 after 24 hrs; type: functional; settings: Nakaseomyces glabratus, 513, 24 h; in short: as §3
Nakaseomyces glabratus [30] = assay: Antifungal activity against Candida glabrata 34341 after 24 hrs; type: functional; settings: Nakaseomyces glabratus, 34341, 24 h; in short: as §2
Nakaseomyces glabratus [31] = assay: Antifungal activity against Candida glabrata 33616 after 24 hrs; type: functional; settings: Nakaseomyces glabratus, 33616, 24 h; in short: as §2
Candida metapsilosis = assay: Antifungal activity against Candida metapsilosis 20463.02 after 24 hrs; type: functional; settings: Lodderomyces metapsilosis, 20463.02, 24 h; in short: as §2
Candida parapsilosis [32] = assay: Antifungal activity against Candida parapsilosis 20553.009 after 24 hrs; type: functional; settings: Lodderomyces parapsilosis, 20553.009, 24 h; in short: as §2
Candida parapsilosis [33] = assay: Fungistatic activity against Candida parapsilosis infected in neutropenic ICR Swiss mouse after 24 hrs; type: functional; in short: as §1
Candida parapsilosis [34] = assay: Antifungal activity against Candida parapsilosis 20477.048 after 24 hrs; type: functional; settings: Lodderomyces parapsilosis, 20477.048, 24 h; in short: as §2
Nakaseomyces glabratus [35] = assay: Fungistatic activity against Candida glabrata infected in neutropenic ICR Swiss mouse after 24 hrs; type: functional; in short: as §1
Nakaseomyces glabratus [36] = assay: Antifungal activity against Candida glabrata infected in neutropenic ICR Swiss mouse assessed log reduction in bacterial count […]; type: functional; in short: as §1
[37] = AUC (0 to 24 hrs) in Candida albicans infected neutropenic ICR Swiss mouse at 5 mg/kg, ip; type: ADME, organism-based; parameters: time < 24 hr, dose 5 mg/kg, route intraperitoneal; settings: plasma; in short: as §4
Candida parapsilosis [38] = assay: Antifungal activity against Candida parapsilosis 20450.096 after 24 hrs; type: functional; settings: Lodderomyces parapsilosis, 20450.096, 24 h; in short: as §2
Candida albicans [39] = assay: Antifungal activity against Candida albicans 98-234 after 24 hrs; type: functional; settings: 98-234, 24 h; in short: as §2
[40] = AUC (0 to 24 hrs) in Candida albicans infected neutropenic ICR Swiss mouse at 80 mg/kg, ip; type: ADME, organism-based; parameters: time < 24 hr, dose 80 mg/kg, route intraperitoneal; settings: plasma; in short: as §4
Candida albicans [41] = assay: Antifungal activity against Candida albicans 98-210 after 24 hrs; type: functional; settings: 98-210, 24 h; in short: as §3
Candida parapsilosis [42] = assay: Antifungal activity against Candida parapsilosis 20423.078 after 24 hrs; type: functional; settings: Lodderomyces parapsilosis, 20423.078, 24 h; in short: as §2

CC[C@H](C)C[C@H](C)CCCCCCCCC(=O)N[C@H]1C[C@@H](O)[C@@H](NCCN)NC(=O)[C@@H]2[C@@H](O)CCN2C(=O)[C@H]([C@H](O)CCN)NC(=O)[C@H]([C@H](O)[C@@H](O)c2ccc(O)cc2)NC(=O)[C@@H]2C[C@@H](O)CN2C(=O)[C@H]([C@@H](C)O)NC1=O [CASPOFUNGIN]
Emax (Candida albicans [1]): 4.1 log10 CFU/kidneys | ED50 (Candida albicans [1]; Candida albicans): 8 mg/kg | MIC (Candida parapsilosis [2]): 0.12 µg/mL (≈ 0.11 µM) | MIC (Candida parapsilosis [3]): 0.06 µg/mL (≈ 0.0549 µM) | MIC (Nakaseomyces glabratus [4]): 0.03 µg/mL (≈ 0.0274 µM) | MIC (Candida albicans [5]): 0.12 µg/mL (≈ 0.11 µM) | MIC (Candida albicans [6]): 0.03 µg/mL (≈ 0.0274 µM) | MIC (Nakaseomyces glabratus [7]): 0.12 µg/mL (≈ 0.11 µM) | Activity (Candida parapsilosis [8]): 9.84 mg/kg | MIC (Nakaseomyces glabratus [9]): 0.03 µg/mL (≈ 0.0274 µM) | MIC (Candida parapsilosis [10]): 1 µg/mL (≈ 0.915 µM) | Emax (Candida parapsilosis [11]): 5.5 log10 CFU/kidneys | ED50 (Candida parapsilosis [11]; Lodderomyces parapsilosis): 10.4 mg/kg | MIC (Nakaseomyces glabratus [12]): 0.03 µg/mL (≈ 0.0274 µM) | Activity (Mus musculus): 97% | AUC(0-t) at 24 h [13]: 345 µg·h/mL | MIC (Candida parapsilosis [14]): 0.5 µg/mL (≈ 0.457 µM) | Activity (Candida albicans [15]): 0.72 mg/kg | MIC (Candida albicans [16]): 0.12 µg/mL (≈ 0.11 µM) | Cmax [17]: 58000 ng/mL | MIC (Candida parapsilosis [18]): 0.06 µg/mL (≈ 0.0549 µM) | Activity (Candida albicans [19]): 2.91 mg/kg | MIC (Candida parapsilosis [20]): 0.12 µg/mL (≈ 0.11 µM) | Cmax [21]: 26000 ng/mL | MIC (Candida parapsilosis [22]): 0.25 µg/mL (≈ 0.229 µM) | MIC (Candida orthopsilosis): 0.06 µg/mL (≈ 0.0549 µM) | MIC (Candida parapsilosis [23]): 0.5 µg/mL (≈ 0.457 µM) | MIC (Candida parapsilosis [24]): 0.25 µg/mL (≈ 0.229 µM) | MIC (Nakaseomyces glabratus [25]): 0.03 µg/mL (≈ 0.0274 µM) | Cmax [26]: 18000 ng/mL | MIC (Candida albicans [27]): 0.03 µg/mL (≈ 0.0274 µM) | Emax (Nakaseomyces glabratus [28]): 7 log10 CFU/kidneys | ED50 (Nakaseomyces glabratus [28]; Nakaseomyces glabratus): 6.9 mg/kg | MIC (Nakaseomyces glabratus [29]): 0.03 µg/mL (≈ 0.0274 µM) | MIC (Nakaseomyces glabratus [30]): 0.25 µg/mL (≈ 0.229 µM) | MIC (Nakaseomyces glabratus [31]): 0.25 µg/mL (≈ 0.229 µM) | MIC (Candida metapsilosis): 0.06 µg/mL (≈ 0.0549 µM) | MIC (Candida parapsilosis [32]): 1 µg/mL (≈ 0.915 µM) | Activity (Candida parapsilosis [33]): 3.56 mg/kg | MIC (Candida parapsilosis [34]): 4 µg/mL (≈ 3.66 µM) | Activity (Nakaseomyces glabratus [35]): 0.33 mg/kg | Activity (Nakaseomyces glabratus [36]): 1.16 mg/kg | AUC(0-t) at 24 h [37]: 164 µg·h/mL | MIC (Candida parapsilosis [38]): 0.5 µg/mL (≈ 0.457 µM) | MIC (Candida albicans [39]): 0.03 µg/mL (≈ 0.0274 µM) | AUC(0-t) at 24 h [40]: 667 µg·h/mL | MIC (Candida albicans [41]): 0.02 µg/mL (≈ 0.0183 µM) | MIC (Candida parapsilosis [42]): 0.25 µg/mL (≈ 0.229 µM)
